The record followed here is ChEMBL document CHEMBL4152188, “Design, synthesis and biological evaluation of C(4) substituted monobactams as antibacterial agents against multidrug-resistant Gram-negative bacteria” (Eur J Med Chem, 2018).

By MIC is commonly meant the smallest concentration in the dilution series that meets the test's criterion for growth inhibition.

Each structure is given as a SMILES string. Converted amounts (≈) assume the structure as drawn.

Series [1] relates to Klebsiella pneumoniae. The series can be described thus: Antibacterial activity against KPC-2 producing Klebsiella pneumoniae isolate 209632 after 18 hrs by CLSI broth microdilution method. To be noted: isolate 209632, 18 h. Format: functional.
The test system of series [2] is Escherichia coli. Briefly: Antibacterial activity against extended-spectrum beta-lactamase producing Escherichia coli isolate 212648 after 18 hrs by CLSI broth microdilution method. Format: functional. To be noted: isolate 212648, 18 h. Background: In broth dilution the organism is exposed to a series of concentrations in liquid medium.
For series [3], the system named is Klebsiella pneumoniae. The series can be described thus: Antibacterial activity against KPC-2 producing Klebsiella pneumoniae isolate 212229 after 18 hrs in presence of BPL by CLSI broth microdilution method. To be noted: isolate 212229, 18 h. Format: functional. The procedure, abridged: (§1)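 CLSI broth microdilution against clinical isolates (ESBL E. coli, KPC-2 MDR K. pneumoniae, IMP-4 MDR P. aeruginosa; five per species). Iron limitation: Mueller-Hinton broth supplemented with 16 mg/liter 2,2'-bipyridyl to complex iron and induce iron uptake systems. Read-out: MIC.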

For series [4], the system named is Pseudomonas aeruginosa. Briefly: Selectivity index, ratio of MIC for against IMP-4 producing Pseudomonas aeruginosa isolate 209471 to MIC for against IMP-4 producing Pseudomonas aeruginosa isolate 209471 in presence of BPL. Format: functional.
In series [5] the test system is Klebsiella pneumoniae. The series can be described thus: Antibacterial activity against KPC-2 producing Klebsiella pneumoniae isolate 212232 after 18 hrs by CLSI broth microdilution method. To be noted: isolate 212232, 18 h. Format: functional.
The nature of series [6]: Elimination half life in mouse liver microsomes at 0.1 uM pre-incubated with compound followed by NADPH addition and measured after 60 mins by LC-MS/MS analysis. Format: ADME, microsome. The conditions noted are these: read-out: beta t1/2. In general terms: Liver microsomes are a subcellular fraction often used to study metabolism.
Series [7] relates to Klebsiella pneumoniae. The series can be described thus: Antibacterial activity against KPC-2 producing Klebsiella pneumoniae isolate 209632 after 18 hrs in presence of BPL by CLSI broth microdilution method. The conditions noted are these: isolate 209632, 18 h. Format: functional. The procedure, abridged: as §1
Series [8] deals with Pseudomonas aeruginosa. The series can be described thus: Selectivity index, ratio of MIC for against IMP-4 producing Pseudomonas aeruginosa isolate 208247 to MIC for against IMP-4 producing Pseudomonas aeruginosa isolate 208247 in presence of BPL. Format: functional.
Series [9] has as its system Pseudomonas aeruginosa. Briefly: Antibacterial activity against IMP-4 producing Pseudomonas aeruginosa isolate 209471 after 18 hrs by CLSI broth microdilution method. To be noted: isolate 209471, 18 h. Format: functional.
Series [10] in a line: Intrinsic clearance in human liver microsomes assessed per g protein at 0.1 uM pre-incubated with compound followed by NADPH addition and measured after 60 mins by LC-MS/MS analysis. Format: ADME, microsome. To be noted: 1 h. The procedure, abridged: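 Liver microsomes, 0.33 mg/mL microsomal protein, with an NADP+-regenerating system. Test article at 0.1 µM, incubated at 37°C. Samples were taken at 0, 7, 17, 30 and 60 min, and parent compound was measured by MS. Half-life, intrinsic clearance (ml/min/g protein) and MF (%) are derived from parent loss.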

In series [11] the test system is Escherichia coli. The series can be described thus: Selectivity index, ratio of MIC for against extended-spectrum beta-lactamase producing Escherichia coli isolate 209285 to MIC for extended-spectrum beta-lactamase producing Escherichia coli isolate 209285 in presence of BPL. Format: functional.
The test system of series [12] is Pseudomonas aeruginosa. The series can be described thus: Antibacterial activity against IMP-4 producing Pseudomonas aeruginosa isolate 209471 after 18 hrs in presence of BPL by CLSI broth microdilution method. Format: functional. The conditions noted are these: isolate 209471, 18 h. The gist of the method: as §1
Series [13] relates to Klebsiella pneumoniae. The series can be described thus: Selectivity index, ratio of MIC for against KPC-2 producing Klebsiella pneumoniae isolate 212232 to MIC for against KPC-2 producing Klebsiella pneumoniae isolate 212232 in presence of BPL. Format: functional.
The subject of series [14] is Pseudomonas aeruginosa. The series can be described thus: Antibacterial activity against IMP-4 producing Pseudomonas aeruginosa isolate 208247 after 18 hrs in presence of BPL by CLSI broth microdilution method. Format: functional. The conditions noted are these: isolate 208247, 18 h. The gist of the method:
as §1

Series [15] relates to Escherichia coli. The series can be described thus: Antibacterial activity against extended-spectrum beta-lactamase producing Escherichia coli isolate 208687 after 18 hrs by CLSI broth microdilution method. Format: functional. To be noted: isolate 208687, 18 h.
The test system of series [16] is Klebsiella pneumoniae. Briefly: Antibacterial activity against KPC-2 producing Klebsiella pneumoniae isolate 212423 after 18 hrs in presence of BPL by CLSI broth microdilution method. Format: functional. To be noted: isolate 212423, 18 h. The procedure, abridged:
as §1

Regarding `CC(C)C(O/N=C(\C(=O)N[C@@H]1C(=O)N(S(=O)(=O)O)C12CCCC2)c1csc(N)n1)c1cc(=O)c(O)cn1O` (some centres undefined), the MIC in series [1] was 2 µg/mL (≈ 3.51 µM); in [2], 1 µg/mL (≈ 1.75 µM); in series [3], 0.125 µg/mL; in series [5], 1 µg/mL (≈ 1.75 µM); in series [7] it was 0.25 µg/mL; in series [9] it was 16 µg/mL (≈ 28 µM). For the same molecule, the MIC in series [12] was determined as 16 µg/mL; in [14], 8 µg/mL; in [15], 0.5 µg/mL (≈ 0.876 µM); in series [16] it was 0.5 µg/mL. Moreover, the “Selectivity Index” value was determined as 1 in series [4], 2 in series [8], 1 in [11] and 16 in [13]. In addition, the half-life at 0.1 µM in series [6] is 6.25 h. In series [10], the CLint turned out to be 7.76 mL/min/g.

On to `CC(C)C(O/N=C(\C(=O)N[C@@H]1C(=O)N(S(=O)(=O)O)[C@@H]1COC(N)=O)c1csc(N)n1)c1cc(=O)c(O)cn1O` (some centres undefined), for which the minimal inhibitory concentration (MIC) amounted to 8 µg/mL (≈ 13.6 µM) in [1]; 1 µg/mL (≈ 1.7 µM) in [2]; 0.25 µg/mL in [3]; 1 µg/mL (≈ 1.7 µM) in [5]; 2 µg/mL in series [7]; 8 µg/mL (≈ 13.6 µM) in [9]. Moreover, the MIC stood at 8 µg/mL in [12], 4 µg/mL in series [14], 0.5 µg/mL (≈ 0.848 µM) in [15] and 0.5 µg/mL in [16]. Also, the “Selectivity Index” value is recorded as 1 in series [4], 1 in series [8], 4 in series [11] and 4 in series [13]. Besides, the half-life at 0.1 µM in series [6] is 10.3 h. In series [10], the CLint came out at 11.9 mL/min/g.

For the molecule `CC(C)C(O/N=C(\C(=O)N[C@@H]1C(=O)N(S(=O)(=O)O)[C@@H]1Cn1cc(COCc2cc(=O)c(O)cn2O)nn1)c1csc(N)n1)c1cc(=O)c(O)cn1O` (some centres undefined), the MIC is 2 µg/mL (≈ 2.61 µM) in series [1]; 16 µg/mL (≈ 20.9 µM) in series [2]; 0.25 µg/mL in [3]; 2 µg/mL (≈ 2.61 µM) in series [5]; 0.25 µg/mL in series [7]; 8 µg/mL (≈ 10.4 µM) in series [9]. For the same molecule, the MIC in series [12] was determined as 2 µg/mL; in [14] it was 4 µg/mL; in series [15], 16 µg/mL (≈ 20.9 µM); in series [16], 0.25 µg/mL. Also, the “Selectivity Index” value in series [4] is on record as 4; in [8], 1; in series [11], 2; in series [13], 8. Also, the half-life at 0.1 µM in series [6] was 1.29 h. The CLint in series [10] came to 26.2 mL/min/g.

For `CC(C)C(O/N=C(\C(=O)N[C@@H]1C(=O)N(S(=O)(=O)O)[C@@H]1CCl)c1csc(N)n1)c1cc(=O)c(O)cn1O` (some centres undefined), the MIC in series [1] came to 4 µg/mL (≈ 7.08 µM); in [2], 1 µg/mL (≈ 1.77 µM); in [3], 0.25 µg/mL; in [5] it was 2 µg/mL (≈ 3.54 µM); in series [7], 4 µg/mL; in [9], 8 µg/mL (≈ 14.2 µM). Further, the MIC in [12] is 4 µg/mL; in [14], 8 µg/mL; in [15] it was 0.5 µg/mL (≈ 0.885 µM); in series [16] it was 0.5 µg/mL. The “Selectivity Index” value in [4] came to 2; in [8], 1; in series [11], 1; in [13], 4. Besides, in series [6], the half-life at 0.1 µM was determined as 1.2 h. Besides, the CLint in [10] was 11.1 mL/min/g.
